# Reference: ChEMBL document CHEMBL1124570, “2-[[(4-Amino-2-pyridyl)methyl]sulfinyl]benzimidazole H+/K+-ATPase inhibitors. The relationship between pyridine basicity, stability, and activity” (J Med Chem, 1989)
# What was measured:
# [1] = Half-life at pH 7.4; assay type: ADME; conditions: buffer
# Method in brief: (§1)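 Stability at ambient temperature (20 °C) in acetonitrile/phosphate buffer (1:3) adjusted to the stated pH. Initial compound concentration is 1 × 10⁻³ to 3 × 10⁻⁴ M. Loss is followed by reverse-phase C18 HPLC with UV detection at 280 nm. t1/2 comes from linear regression of ln(concentration) vs time (h).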
# [2] = test system: Canis familiaris; experiment: Inhibition of histamine-stimulated gastric acid secretion in conscious Heidenhain pouch dog after intravenous administration; assay type: functional; conditions: Canis lupus familiaris, Stomach
# Method in brief: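 Conscious dog with a Heidenhain pouch made 1-3 years earlier. Acid secretion is stimulated by i.v. histamine at 0.5 μmol/(kg·h). Juice is collected by gravity every 15 min and titrated to pH 7.4 with 0.1 N NaOH. Inhibitor is given i.v. at submaximal plateau. % inhibition compares the peak-inhibition sample with the pre-dose sample. ED50 uses three doses × three dogs, with 95% confidence limits (n = 9).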
# [3] = test system: Rattus norvegicus; experiment: Inhibition of histamine-stimulated gastric acid secretion in lumen perfused anesthetized rat after intraduodenal administration; assay type: functional; conditions: Stomach
# Method in brief: (§2)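 Anaesthetized rat with stomach lumen perfusion. Effluent H⁺ activity is monitored continuously with a microflow glass electrode. Secretion is driven by i.v. histamine infusion at 0.25 μmol/(kg·min). Inhibitor is given i.v. or i.d. once a submaximal plateau is reached. % inhibition compares peak inhibition with the pre-dose plateau. ED50 uses three dose levels, three animals per dose.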
# [4] = test system: Rattus norvegicus; experiment: Inhibition of histamine-stimulated gastric acid secretion in lumen perfused anesthetized rat after intravenous administration; assay type: functional; conditions: Stomach; method in brief: as §2
# [5] = Half-life at pH 1.0; assay type: ADME; conditions: buffer; method in brief: as §1
# [6] = Partition coefficient at 37 degrees Celsius at pH 7.4; assay type: physicochemical; conditions: octanol/water
# [7] = Dissociation constant at 37 degrees Centigrade; assay type: physicochemical
# [8] = test system: Canis familiaris; experiment: Percent inhibition of histamine-stimulated gastric acid secretion in Heidenhain pouch dog after intraduodenal administration of compound (1 umol/kg); assay type: functional, Canis lupus familiaris, Stomach
# Method in brief: (§3)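 Heidenhain pouch dog with i.v. histamine at 0.5 μmol/(kg·h). Juice is collected every 15 min and acid output is found by titration to pH 7.4. Compound is given intraduodenally via a chronic duodenal cannula at submaximal plateau. Value is peak inhibition or mean plateau inhibition over 1 to 2½ h, mean of n = 4 dogs ± SEM.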
# [9] = Dissociation constant at 37 degree Centigrade; assay type: physicochemical
# [10] = test system: Rattus norvegicus; experiment: Inhibition of histamine-stimulated gastric acid secretion in lumen perfused anesthetized rat after intravenous administration of 1 umol/kg; assay type: functional; conditions: Stomach; method in brief: as §2
# [11] = test system: Rattus norvegicus; experiment: Inhibition of histamine-stimulated gastric acid secretion in lumen perfused anesthetized rat after intravenous administration of 1 umol/kg.; assay type: functional; conditions: Stomach; method in brief: as §2
# [12] = test system: Rattus norvegicus; experiment: Inhibition of histamine-stimulated gastric acid secretion in lumen perfused anesthetized rat after intravenous administration; Poor solubility; assay type: functional, organism-based; conditions: Stomach; method in brief: as §2
# [13] = Partition coefficient at 37 degree Celsius at pH 7.4; assay type: physicochemical; conditions: octanol/water
# [14] = test system: Canis familiaris; experiment: Percent inhibition of histamine-stimulated gastric acid secretion in Heidenhain pouch dog after intraduodenal administration of compound (2 umol/kg); assay type: functional, Canis lupus familiaris, Stomach; method in brief: as §3
# [15] = Solubility in water at pH 10
half-life [1] [h],pKa [9],Compound,ED50 [2] [µmol/kg],ED50 [3] [µmol/kg],also measured
17,,COc1ccc2[nH]c([S+]([O-])Cc3nccc(N(C)C)c3Cl)nc2c1 (stereo not given),0.26,0.38,ED50 [4]: 0.44 µmol/kg
456,,COc1ccc2[nH]c([S+]([O-])Cc3ncc(C)c(OC)c3C)nc2c1 (stereo not given) [OMEPRAZOLE],0.2,,half-life [5]: 2 min; logD [6]: 2.18; pKa [7]: 6.29; Inhibition [8]: 53%
864,5.4,COc1ccc2[nH]c([S+]([O-])Cc3cc(N4CCCCC4)c(Br)cn3)nc2c1 (stereo not given),2.94,1.05,
432,5.92,COc1ccc2[nH]c([S+]([O-])Cc3ncc(C)c(N(C)C)c3Cl)nc2c1 (stereo not given),,1.48,half-life [5]: 1 min; Inhibition [8]: 67%; ED50 [4]: 0.34 µmol/kg
,,COc1ccc2[nH]c([S+]([O-])Cc3cc(N4CCOCC4)c(Br)cn3)nc2c1 (stereo not given),,,inhibition in vivo at 1 µmol/kg [10]: 14%
300,,COc1ccc2[nH]c([S+]([O-])Cc3nccc(N4CCCCC4)c3Br)nc2c1 (stereo not given),,,ED50 [4]: 0.85 µmol/kg
144,5.89,COc1ccc2[nH]c([S+]([O-])Cc3nccc(N4CCOCC4)c3F)nc2c1 (stereo not given),,3.2,
26,6.96,COc1ccc2[nH]c([S+]([O-])Cc3cc(N(C)C)c(F)cn3)nc2c1 (stereo not given),,,inhibition in vivo at 1 µmol/kg [11]: 37%
36,7.58,COc1ccc2[nH]c([S+]([O-])Cc3nccc(N4CCCC4)c3Cl)nc2c1 (stereo not given),,,ED50 [12]: Poor solubility
444,,COc1ccc2[nH]c([S+]([O-])Cc3ncc(C)c(N4CCCCC4)c3Cl)nc2c1 (stereo not given),,2.51,
418,5.72,COc1ccc2[nH]c([S+]([O-])Cc3cc(N4CCOCC4)c(F)cn3)nc2c1 (stereo not given),5.07,0.65,
49,6.92,COc1ccc2[nH]c([S+]([O-])Cc3cc(N4CCCC4)c(Br)cn3)nc2c1 (stereo not given),,,
60,,COc1ccc2[nH]c([S+]([O-])Cc3ncc(C)c(N4CCCC4)c3Cl)nc2c1 (stereo not given),0.57,,
11,7.12,COc1ccc2[nH]c([S+]([O-])Cc3nccc(N(C)C)c3F)nc2c1 (stereo not given),,,
101,5.8,COc1ccc2[nH]c([S+]([O-])Cc3cc(N(C)C)c(Br)cn3)nc2c1 (stereo not given),,1.75,ED50 [4]: 0.26 µmol/kg
1300,5.28,COc1ccc2[nH]c([S+]([O-])Cc3nccc(N4CCOCC4)c3Cl)nc2c1 (stereo not given),1.01,1.14,half-life [5]: 1 min; logD [13]: 1.81; Inhibition [14]: 48%; solubility [15]: 15 mg/mL
96,,COc1ccc2[nH]c([S+]([O-])Cc3cc(N(C)C)c(Cl)cn3)nc2c1 (stereo not given),0.77,,ED50 [4]: 1.32 µmol/kg
> 3000,5.32,COc1ccc2[nH]c([S+]([O-])Cc3ncc(C)c(N4CCOCC4)c3Cl)nc2c1 (stereo not given),,,
175,5.95,COc1ccc2[nH]c([S+]([O-])Cc3nccc(N4CCCCC4)c3Cl)nc2c1 (stereo not given),1.16,7.72,
